High-throughput results deposited in PubChem by several laboratories.
Rev-erbA mod – modulators of Rev-erb alpha DNA binding, primary screen, biochemical, FITC-DNA, fluorescence polarization, uHTS; Nuclear receptor subfamily 1 group D member 1 (Homo sapiens), P20393; Rev-erbα–FITC-DNA binding, 90 min; activity, % at 10 µM; 370,000 tested, 0.79% active; AID 1259318, 2017;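 active = activity above about 14%, limit read from the data; passing the limit was not always enough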
PG9 binder – binders of HIV-1 gp120 antibody PG9, primary screen, biochemical, TR-FRET | HIV-1 gp120 / PG9 antibody interaction | inhibition, % at 6.7 µM | TR-FRET gp120-PG9 antibody binding | 360,000 tested, 0.43% active | AID 624416, 2012; in the data active = inhibition above about 8.5%
NR2E3 ag-1 – inhibitors of NR2E3-RetCOR corepressor binding, primary screen, NR2E3 agonist project, biochemical, TR-FRET, GST-NR2E3, biotin-RetCOR. 320,000 tested, 0.12% active. inhibition of corepressor binding, % at 4.78 µM. 1536-well;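 active = percent inhibition above the cutoff of mean plus 3 SD of all tested compounds, set per screening campaign, cut at about 20% in these data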
Target sequence (Q9Y5X4 whole entry, looked up): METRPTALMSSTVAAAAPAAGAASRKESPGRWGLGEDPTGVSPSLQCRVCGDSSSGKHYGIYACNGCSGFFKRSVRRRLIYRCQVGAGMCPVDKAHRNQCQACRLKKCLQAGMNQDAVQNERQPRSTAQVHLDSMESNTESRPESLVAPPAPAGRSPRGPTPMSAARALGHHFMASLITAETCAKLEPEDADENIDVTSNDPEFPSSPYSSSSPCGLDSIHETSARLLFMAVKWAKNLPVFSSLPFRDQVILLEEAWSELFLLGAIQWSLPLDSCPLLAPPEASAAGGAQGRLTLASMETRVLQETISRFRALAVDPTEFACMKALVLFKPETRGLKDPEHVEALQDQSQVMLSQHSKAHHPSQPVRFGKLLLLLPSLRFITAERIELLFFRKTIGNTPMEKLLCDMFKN
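Test system: GST-NR2E3 and biotin-RetCOR proteins | Quantity: 1.35 nM GST-tagged NR2E3 final | Medium: Tris pH 7.5 | Also added: 7 nM biotin-RetCOR | Dosing: Compound at 4.8 µM, single dose | Timing: 5 h at 4 °C | Detection: Time-resolved FRET | Read-out basis: Percent inhibition | Benchmarks: Biotin wells as high control, 0.6% DMSO wells as low control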
NR2E3 ag-2 – NR2E3 agonists in two-hybrid cells, primary screen, cell-based, luminescence, CHO-S, Gal4-NCOR/VP16-NR2E3. 360,000 tested, 0.35% active. inhibition of corepressor binding, % at 3.98 µM. luciferase;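 active = inhibition above the mean of all tested compounds plus 3 SD, cut at about 70% in these data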;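 note: higher means lower luciferase signal from less NR2E3 corepressor binding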
GalR3 antagonist – GalR3 antagonists in HEK293 cells, primary screen, cell-based, fluorescence readout; Galanin receptor type 3 (Homo sapiens), O60755; HEK293 GalR3-CNG cAMP membrane potential fluorescence; galR3 body fused to GalR1 C-terminus; inhibition, % at 3 µM; 360,000 tested, 0.44% active; AID 651719, 2012;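 active = inhibition above the screen-wide average plus 3 SD, cut at about 13% in these data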;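 note: forskolin and galanin both at EC90 stimulate the cells; cAMP rise reported by CNG channel membrane potential dye signal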
Target sequence (O60755 1-299 limits assumed): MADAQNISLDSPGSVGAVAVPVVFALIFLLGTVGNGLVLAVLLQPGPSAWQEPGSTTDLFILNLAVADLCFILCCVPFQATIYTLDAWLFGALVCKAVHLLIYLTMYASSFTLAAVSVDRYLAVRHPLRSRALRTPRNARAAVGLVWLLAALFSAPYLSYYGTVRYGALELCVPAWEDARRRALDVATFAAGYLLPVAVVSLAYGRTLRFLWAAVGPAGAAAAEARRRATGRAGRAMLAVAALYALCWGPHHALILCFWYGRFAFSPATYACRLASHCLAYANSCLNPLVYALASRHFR
NR2E3 ag confirm – NR2E3 agonist confirmation in cells, cell-based, luminescence, CHO-S two-hybrid | shares compounds with NR2E3 ag-2 | CHO-S mammalian two-hybrid NR2E3-NCOR, luciferase luminescence | inhibition, % at 3.98 µM | 2,300 tested, 51% active | AID 624378, 2012;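 active = average inhibition above a cutoff equal to the mean inhibition of all tested compounds plus one SD, cut at about 70% in these data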
VP16 counter – GAL4-VP16 reporter modulators, confirmation, counter-screen for NR2E3 agonist project, cell-based, luminescence, CHO-S, high throughput; shares compounds with NR2E3 ag-2; CHO-S GAL4-VP16 luciferase reporter; inhibition, % at 3.98 µM; 2,300 tested, 29% active; AID 624379, 2012;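 active = mean inhibition above a cutoff equal to the average over all tested compounds plus one standard deviation, cut at about 70% in these data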;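 note: luciferase from a UAS reporter driven by GAL4-VP16 transactivation; higher means less reporter light so more repression of VP16 activity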
Of the large screens only hits and unclear results are named; the others gave an inactive call (follow-up assays come after a bar, where shown). Rows were chosen to be rich in hits. Some 1.8% of all compounds tested hit in one or more screens of this group.

CC(=O)c1c(C)oc2ccc(NS(=O)(=O)c3ccc(F)cc3C)cc12	none | NR2E3 ag confirm inactive | VP16 counter inactive
O=C(COc1cccc2ccccc12)Nc1cc(Cl)ccc1C(=O)O	none
C=CCN=C1NC(c2cccc(F)c2)C(C(=O)OC)=C(C)N1Cc1cccc(C(F)(F)F)c1 (centres undefined)	none (no result: NR2E3 ag-1, NR2E3 ag-2)
Cc1cc(OCc2cc(C(=O)N3CCC(Oc4cccnc4)CC3)no2)cc(C)c1Cl	NR2E3 ag-2 94 | NR2E3 ag confirm 93 | VP16 counter 74
Cc1cc(C)cc(NC(=O)c2ccc([N+](=O)[O-])o2)c1	NR2E3 ag-2 83.5 (no result: NR2E3 ag-1) | NR2E3 ag confirm inactive | VP16 counter inactive
CC(C)(C)N1Cc2nnn(Cc3ccccc3)c2-c2cc(N3CCCCC3)ccc2S1(=O)=O	none (no result: PG9 binder, NR2E3 ag-1, NR2E3 ag-2, GalR3 antagonist)
CCN(c1ccc(F)cc1)S(=O)(=O)c1ccc2[nH]cc(C(=O)NCCCN3CCOCC3)c(=O)c2c1	none
Cc1cc(C)cc(NC(=O)NCCCN2CCN(c3ccc(F)cc3)CC2)c1	none (no result: PG9 binder, NR2E3 ag-1, NR2E3 ag-2, GalR3 antagonist)
Cc1nc(CS(=O)(=O)c2ccccc2)cc(Sc2ccc(Cl)cc2Cl)n1	none
O=c1cc(-c2ccccc2)nc2c(-c3ccccc3)c(C(F)(F)F)[nH]n12	none | NR2E3 ag confirm 100 | VP16 counter 77
COc1ccc(NC(=O)Cc2ccccc2)cn1	none
CCOc1ccc(-c2nc(CSCC(=O)NC3CC3)c(C)o2)cc1	NR2E3 ag-2 109.1 (no result: Rev-erbA mod, PG9 binder, GalR3 antagonist) | NR2E3 ag confirm 94.7 | VP16 counter 94.5
COc1cc2c(cc1O)CC[n+]1cc3c(OC)c(OC)ccc3cc1-2	none
Cn1cc(C(=O)c2ccc(Cl)cc2)cc1-c1nc2ccccc2n1C	none | NR2E3 ag confirm inactive | VP16 counter inactive
Cc1[nH]nc2c1C(c1ccco1)C(C#N)=C(N)O2 (centres undefined)	none
Nc1nc(Cl)cc(N2CCC(c3cc(-c4ccc(Cl)cc4)n[nH]3)CC2)n1	NR2E3 ag-2 91.5 | NR2E3 ag confirm 97.9 | VP16 counter 73.0
C#C[C@]1(O)CCC2C3CCc4cc(OC)ccc4C3CC[C@@]21C (some centres undefined)	none (no result: PG9 binder, NR2E3 ag-1, NR2E3 ag-2, GalR3 antagonist)
COC(=O)[C@]12C[C@H](CC(=O)NCC34CC5CC(CC(C5)C3)C4)C(=O)N(CCc3ccc(OC)c(OC)c3)C1=C[C@H](C(C)C)O[C@@H]2C1CC1	none (no result: PG9 binder, NR2E3 ag-1, NR2E3 ag-2, GalR3 antagonist)
CNC(=S)NN=C(C)c1ccc(OC)cc1O	NR2E3 ag-2 72 (no result: NR2E3 ag-1) | NR2E3 ag confirm inactive | VP16 counter inactive
c1ccc(-c2noc(-c3ccc4ccccc4c3)n2)nc1	none (no result: Rev-erbA mod, PG9 binder, GalR3 antagonist) | NR2E3 ag confirm inactive | VP16 counter inactive
Cc1ccc(-n2c(SCC(=O)Nc3ccc(S(=O)(=O)Nc4cc(C)nc(C)n4)cc3)nnc2-c2cccs2)cc1	none (no result: PG9 binder, NR2E3 ag-1, NR2E3 ag-2, GalR3 antagonist)
C=CCOC(=O)c1[nH]c2c(c1C)C(=O)CC(c1cc(OC)c(OC)c(OC)c1)C2 (centres undefined)	none (no result: Rev-erbA mod, PG9 binder, GalR3 antagonist) | NR2E3 ag confirm 73 | VP16 counter inactive
COc1cccc(N2CCN(c3nc(-c4ccccc4C)cc(=O)[nH]3)CC2)c1	NR2E3 ag-2 93 (no result: NR2E3 ag-1) | NR2E3 ag confirm 98 | VP16 counter inactive
CCOC(=O)N1CCN(C(=O)C[C@@H]2C(=O)N(CCc3ccc(Cl)cc3)/C3=C/CCCCC[C@@]32C(=O)OCC)CC1	none (no result: PG9 binder, NR2E3 ag-1, NR2E3 ag-2, GalR3 antagonist)
CSc1cccc(NS(=O)(=O)c2ccc(-c3coc(C)n3)cc2)c1	NR2E3 ag-2 93 | NR2E3 ag confirm 77 | VP16 counter inactive
CS(=O)(=O)N1CCCC(c2nc(-c3ccc(S(=O)(=O)NCc4ccccc4)cc3)no2)C1 (centres undefined)	none (no result: PG9 binder, GalR3 antagonist) | NR2E3 ag confirm 72.9 | VP16 counter inactive
CN(CC#Cc1ccccc1)C(N)=NC(=O)/C=C/c1ccccc1	none (no result: PG9 binder, NR2E3 ag-1, NR2E3 ag-2, GalR3 antagonist)
CC(=O)c1c(C)[nH]c(C(=O)OCC(=O)c2ccc(Br)cc2)c1C	none (no result: NR2E3 ag-1) | NR2E3 ag confirm 86 | VP16 counter inactive
C=CCN1[C@H](C#N)[C@@H](c2ccc(C#Cc3ccccc3OC)cc2)[C@H]1CO	none (no result: PG9 binder, NR2E3 ag-1, NR2E3 ag-2, GalR3 antagonist)
O=c1cc(N2CCN(c3ccccc3)CC2)[nH]c(=O)n1C1CCCCC1	none | NR2E3 ag confirm 92 | VP16 counter inactive
CC(=O)N1c2ccc(S(=O)(=O)N3CCC(C(=O)Nc4cccc(C(F)(F)F)c4)CC3)cc2CC1C (centres undefined)	none | NR2E3 ag confirm inactive | VP16 counter inactive
C[C@@H]1OC(C2CCCCC2)N(C)[C@H]2C[C@H]3c4[nH]c5c(-c6ccc7c(c6)OCO7)cccc5c4CCN3C[C@@H]12 (some centres undefined)	none (no result: PG9 binder, NR2E3 ag-1, NR2E3 ag-2, GalR3 antagonist)
Cc1cc(C)c(S(=O)(=O)NCc2ccncc2)c(C)c1	GalR3 antagonist 94.4 | NR2E3 ag confirm 88.3 | VP16 counter 76.5
O=S(=O)(c1cc(C(F)(F)F)ccc1Cl)N1CCN(c2ncnc3ccccc23)CC1	NR2E3 ag-2 99 (no result: NR2E3 ag-1) | NR2E3 ag confirm 95 | VP16 counter 86
C[C@@H]1O[C@@H](OC[C@H]2OC(Oc3c(-c4ccc(O)c(O)c4)oc4cc(O)cc(O)c4c3=O)[C@H](O)[C@@H](O)[C@@H]2O)[C@H](O)[C@H](O)[C@H]1O (some centres undefined)	none (no result: PG9 binder, NR2E3 ag-1, NR2E3 ag-2, GalR3 antagonist)
CNc1sc(C(=O)c2ccc(F)cc2)c(N)c1-c1nc2ccccc2s1	none
CCCCOCCCNc1ncnc2c1[nH]c1ccccc12	NR2E3 ag-2 87.1 | NR2E3 ag confirm 96.2 | VP16 counter 81.5
COCC1CCN(C(=O)c2cc(COc3ccc4ncccc4c3)on2)CC1	none | NR2E3 ag confirm 91 | VP16 counter 75
O=C(OCCOc1ccc(Cl)cc1)c1cc(S(=O)(=O)N2CCCCC2)ccc1N1CCOCC1	none (no result: NR2E3 ag-1) | NR2E3 ag confirm 72.5 | VP16 counter inactive
CCc1nc(SCC(=O)Nc2ccccc2OC)c2c(C)c(C)sc2n1	none
O=[N+]([O-])c1ccc(N2CCN(C(=S)Nc3ccc(F)cc3F)CC2)cc1	NR2E3 ag-2 74 | NR2E3 ag confirm 73 | VP16 counter inactive
CCC(C)Nc1nc2c(c(=O)n(C)c(=O)n2C)n1Cc1ccc(Cl)cc1 (centres undefined)	none
COc1ccc(Cl)cc1NC(=S)NNC(=O)C1(C)CC1(Cl)Cl (centres undefined)	none | NR2E3 ag confirm inactive | VP16 counter inactive
Nn1c(SCc2cccc3ccccc23)nnc1-c1cc(-c2ccc(F)cc2)n[nH]1	none (no result: PG9 binder, NR2E3 ag-1, NR2E3 ag-2, GalR3 antagonist)
COc1cc(C(=O)Nc2cccc(-c3nc4ncccc4o3)c2C)cc(OC)c1OC	none
COc1ccc(CNS(=O)(=O)c2ccc3c(c2)N(C(C)=O)CC(C)S3)cc1 (centres undefined)	none | NR2E3 ag confirm inactive | VP16 counter inactive
CCOc1cc(CNc2ccc3c(c2)OCCO3)cc(Br)c1OCC	none | NR2E3 ag confirm inactive | VP16 counter inactive
COC(=O)[C@]12C[C@H](CC(=O)N3CCCC3)C(=O)N(Cc3ccco3)C1=C[C@H](C(C)C)O[C@@H]2C1CC1	none (no result: PG9 binder, NR2E3 ag-1, NR2E3 ag-2, GalR3 antagonist)
C#CCOc1ccccc1C(=O)NNc1ccc([N+](=O)[O-])cc1[N+](=O)[O-]	none (no result: NR2E3 ag-1, NR2E3 ag-2)
COc1ccc(OC)c(NC(=O)CSc2nnnn2-c2ccc3c(c2)OCO3)c1	NR2E3 ag-2 100.8 | NR2E3 ag confirm 99.9 | VP16 counter inactive
CCCN(C(=O)c1ccco1)c1nnc(-c2ccncc2)s1	none
